Reference: ChEMBL document CHEMBL1146375, “Synthetic studies on novel benzimidazolopeptides with antimicrobial, cytotoxic and anthelmintic potential” (2007)
In brackets after ≈: the same amount, converted by molar mass. Residues, ends and D or L forms follow the SMILES beside them. *: point of attachment. X2 = O=C(c1cc(-c2nc3ccc([N+](=O)[O-])cc3[nH]2)ccc1O)*

How the values were obtained:
[1] = Growth inhibition of DLA cells at 250 ug/mL after 3 hrs; type: functional; settings: Mus musculus
Outline: (§1)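 DLA and EAC cells passaged intraperitoneally in albino mice, harvested after 15–20 days and adjusted to 1 × 10⁶ cells/mL. Dilutions in Dulbecco's medium (500–31.25, some down to 3.91 µg/mL; 5-FU reference) mixed 1:1 with cells and held 3 h at 37 °C. Trypan blue exclusion gave % growth inhibition; CTC50 by graphical extrapolation.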

Pontoscolex corethrurus [2] = assay: Anthelmintic activity against Pontoscolex corethrurus ICARBC 408 assessed as mean death time; type: functional
Outline: (§2)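 Earthworms exposed to test suspensions at 2 mg mL−1, prepared by triturating compound with Tween 80 (0.5%) and distilled water, stirring 30 min, then diluting to 0.2% w/v. Mebendazole suspension was made the same way. Death was confirmed by moving worms into 50 °C warm water and looking for movement. Mean death time (min) taken from triplicate sets.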

[3] = Growth inhibition of DLA cells at 500 ug/mL after 3 hrs; type: functional; settings: Mus musculus; outline: as §1
Eudrilus [4] = assay: Anthelmintic activity against Eudrilus sp. assessed as mean paralyzing time; type: functional
Outline: (§3)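 Earthworms exposed to test suspensions at 2 mg mL^-1 (0.2% w/v), made by triturating compound with Tween 80 (0.5%) and distilled water, then mechanically stirred 30 min. Mebendazole suspension prepared alike as reference. Paralysis and death times recorded; death confirmed by no movement in 50 °C water. Means from triplicate sets.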

Trichophyton benhamiae [5] = assay: Antifungal activity against Trichophyton mentagrophytes MUCC 665 after 48 hrs by tube dilution method; type: functional, Arthroderma benhamiae
Outline: (§4)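 Tube dilution MIC as for bacteria (seven concentrations, 200–3.1 […]), with DMSO in place of DMF. Tubes inoculated with fungal culture and incubated 48 h at 37 °C. MIC read from presence or absence of growth.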

Bacillus subtilis [6] = assay: Antibacterial activity against Bacillus subtilis NCIM 2063 after 18 hrs by disc diffusion method; type: functional
Outline: (§5)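 Modified Kirby-Bauer disc diffusion. Plates inoculated with spore suspension (about 6 × 10⁴ spores mL^-1). Sterile 6 mm paper discs carried test samples at 10 mg mL^-1; ciprofloxacin disc as reference, DMF disc as negative control. Plates held 18 h at 37 °C. Inhibition zone diameters (mm) averaged over triplicate sets.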

Staphylococcus aureus [7] = assay: Antibacterial activity against Staphylococcus aureus NCIM 2079 after 18 hrs by disc diffusion method; type: functional; outline: as §5
Trichophyton benhamiae [8] = assay: Antifungal activity against Trichophyton mentagrophytes MUCC 665 after 48 hrs by disc diffusion method; type: functional, Arthroderma benhamiae
Outline: (§6)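 Agar well diffusion on plates inoculated with spore suspension in normal saline from cultures on Sabouraud's broth. Wells punched and loaded with test samples or griseofulvin at 10 mg mL^-1, with DMSO as negative control. Incubated 48 h at 37 °C.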

[9] = Growth inhibition of EAC cells at 31.25 ug/mL after 3 hrs; type: functional; settings: Mus musculus, Ehrlich; outline: as §1
Pseudomonas aeruginosa [10] = assay: Antibacterial activity against Pseudomonas aeruginosa NCIM 2034 after 18 hrs by disc diffusion method; type: functional; outline: as §5
[11] = Growth inhibition of EAC cells at 125 ug/mL after 3 hrs; type: functional; settings: Mus musculus, Ehrlich; outline: as §1
Candida albicans [12] = assay: Antifungal activity against Candida albicans MUCC 29 after 48 hrs by tube dilution method; type: functional; outline: as §4
[13] = Growth inhibition of DLA cells at 125 ug/mL after 3 hrs; type: functional; settings: Mus musculus; outline: as §1
[14] = Growth inhibition of EAC cells at 500 ug/mL after 3 hrs; type: functional; settings: Mus musculus, Ehrlich; outline: as §1
Escherichia coli [15] = assay: Antibacterial activity against Escherichia coli NCIM 2065 after 18 hrs by tube dilution method; type: functional; settings: NCIM 2065, 18 h
Microsporum audouinii [16] = assay: Antifungal activity against Microsporum audouinii MUCC 545 after 48 hrs by tube dilution method; type: functional; outline: as §4
[17] = Growth inhibition of DLA cells after 3 hrs; type: functional; settings: Mus musculus; outline: as §1
[18] = Anthelmintic activity against Megascoplex konkanensis ICARBC 211 assessed as mean death time; type: functional; outline: as §3
[19] = Growth inhibition of EAC cells after 3 hrs; type: functional; settings: Mus musculus, Ehrlich; outline: as §1
Microsporum audouinii [20] = assay: Antifungal activity against Microsporum audouinii MUCC 545 after 48 hrs by disc diffusion method; type: functional; outline: as §6
Eudrilus [21] = assay: Anthelmintic activity against Eudrilus sp. assessed as mean death time; type: functional; outline: as §2
Pseudomonas aeruginosa [22] = assay: Antibacterial activity against Pseudomonas aeruginosa NCIM 2034 after 18 hrs by tube dilution method; type: functional; settings: NCIM 2034, 18 h
Outline: (§7)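 Tube dilution MIC. Stock diluted in sterile broth to seven concentrations from 200 to 3.1 […]. Each tube inoculated with one loopful of test bacterium and incubated 18 h at 37 °C. MIC read from presence or absence of growth.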

[23] = Growth inhibition of DLA cells at 31.25 ug/mL after 3 hrs; type: functional; settings: Mus musculus; outline: as §1
[24] = Growth inhibition of EAC cells at 250 ug/mL after 3 hrs; type: functional; settings: Mus musculus, Ehrlich; outline: as §1
[25] = Growth inhibition of EAC cells at 62.5 ug/mL after 3 hrs; type: functional; settings: Mus musculus, Ehrlich; outline: as §1
[26] = Anthelmintic activity against Megascoplex konkanensis ICARBC 211 assessed as mean paralyzing time; type: functional; outline: as §3
Candida albicans [27] = assay: Antifungal activity against Candida albicans MUCC 29 after 48 hrs by disc diffusion method; type: functional; outline: as §6
Pontoscolex corethrurus [28] = assay: Anthelmintic activity against Pontoscolex corethrurus ICARBC 408 assessed as mean paralyzing time; type: functional; outline: as §3
[29] = Growth inhibition of DLA cells at 62.5 ug/mL after 3 hrs; type: functional; settings: Mus musculus; outline: as §1
Escherichia coli [30] = assay: Antibacterial activity against Escherichia coli NCIM 2065 after 18 hrs by disc diffusion method; type: functional; outline: as §5
Aspergillus niger = assay: Antifungal activity against Aspergillus niger MUCC 177 after 48 hrs by disc diffusion method; type: functional; outline: as §6
Staphylococcus aureus [31] = assay: Antibacterial activity against Staphylococcus aureus NCIM 2079 after 18 hrs by tube dilution method; type: functional; settings: NCIM 2079, 18 h; outline: as §7
Bacillus subtilis [32] = assay: Antibacterial activity against Bacillus subtilis NCIM 2063 after 18 hrs by tube dilution method; type: functional; settings: NCIM 2063, 18 h; outline: as §7

Row | SMILES | inhibition at 250 µg/mL [1] | Time (Pontoscolex corethrurus [2]) | inhibition at 500 µg/mL [3] | Time (Eudrilus [4]) | MIC (Trichophyton benhamiae [5]) | inhibition zone (IZ) (Bacillus subtilis [6]) | inhibition zone (IZ) (Staphylococcus aureus [7]) | inhibition zone (IZ) (Trichophyton benhamiae [8]) | inhibition at 31.25 µg/mL [9] | inhibition zone (IZ) (Pseudomonas aeruginosa [10]) | inhibition at 125 µg/mL [11] | MIC (Candida albicans [12]) | inhibition at 125 µg/mL [13] | inhibition at 500 µg/mL [14] | MIC (Escherichia coli [15]) | MIC (Microsporum audouinii [16]) | CC50 [17] | TIME [18] | CC50 [19] | inhibition zone (IZ) (Microsporum audouinii [20]) | further results
1 | COC(=O)CNC(=O)[C@H](CC(C)C)NC(=O)[C@@H]1CCCN1C(=O)[C@H](Cc1cnc[nH]1)NC(=O)c1cc(-c2nc3ccc([N+](=O)[O-])cc3[nH]2)ccc1O (X2-HPLG-OMe) | 31.6% | 21.72 min | 39.5% | 11.23 min | 6 mg/L (≈ 8.36 µM) | 14 mm | 10 mm | 15 mm | 3.57% | 24 mm | 10.7% | 6 mg/L (≈ 8.36 µM) | 23.7% | 28.7% | 12.5 mg/L (≈ 17.4 µM) | 6 mg/L (≈ 8.36 µM) | > 697 µM | 0.334 h | > 697 µM | 12 mm | Time (Eudrilus [21]): 20.33 min; MIC (Pseudomonas aeruginosa [22]): 6 mg/L (≈ 8.36 µM); inhibition at 31.25 µg/mL [23]: 28.7%; inhibition at 250 µg/mL [24]: 21.4%; inhibition at 62.5 µg/mL [25]: 7.14%; TIME [26]: 0.188 h; inhibition zone (IZ) (Candida albicans [27]): 20 mm; Time (Pontoscolex corethrurus [28]): 13.76 min; inhibition at 62.5 µg/mL [29]: 15.8%; inhibition zone (IZ) (Escherichia coli [30]): 14 mm; inhibition zone (IZ) (Aspergillus niger): 17 mm; MIC (Staphylococcus aureus [31]): 12.5 mg/L (≈ 17.4 µM); MIC (Bacillus subtilis [32]): 6 mg/L (≈ 8.36 µM)
2 | O=C(O)[C@@H]1CCCN1C(=O)[C@@H]1CCCN1C(=O)[C@@H]1CCCN1C(=O)c1cc(-c2nc3ccc([N+](=O)[O-])cc3[nH]2)ccc1O | 52.6% | 40.2 min | 65.8% | 26.54 min | 12.5 mg/L (≈ 21.2 µM) | 14 mm | 11 mm | 17 mm | 3.57% | 28 mm | 10.7% | 6 mg/L (≈ 10.2 µM) | 47.4% | 28.7% | 25 mg/L (≈ 42.3 µM) | 6 mg/L (≈ 10.2 µM) | 332 µM | 0.567 h | > 847 µM | 13 mm | Time (Eudrilus [21]): 37.23 min; MIC (Pseudomonas aeruginosa [22]): 6 mg/L (≈ 10.2 µM); inhibition at 31.25 µg/mL [23]: 18.4%; inhibition at 250 µg/mL [24]: 21.4%; inhibition at 62.5 µg/mL [25]: 7.14%; TIME [26]: 0.418 h; inhibition zone (IZ) (Candida albicans [27]): 24 mm; Time (Pontoscolex corethrurus [28]): 30.52 min; inhibition at 62.5 µg/mL [29]: 34.2%; inhibition zone (IZ) (Escherichia coli [30]): 17 mm; inhibition zone (IZ) (Aspergillus niger): 17 mm; MIC (Staphylococcus aureus [31]): 12.5 mg/L (≈ 21.2 µM); MIC (Bacillus subtilis [32]): 6 mg/L (≈ 10.2 µM)
3 | Cc1cc2nc(-c3ccc(C(=O)N[C@@H](Cc4cnc[nH]4)C(=O)N[C@@H](Cc4ccc(O)cc4)C(=O)O)cc3)[nH]c2cc1C | 18.4% | 29.02 min | 26.3% | 13.44 min | 6 mg/L (≈ 10.6 µM) | 13 mm | 11 mm | 16 mm | 3.57% | 23 mm | 7.14% | 12.5 mg/L (≈ 22.1 µM) | 21% | 10.7% | 25 mg/L (≈ 44.1 µM) | 25 mg/L (≈ 44.1 µM) | > 883 µM | 0.37 h | > 883 µM | 10 mm | Time (Eudrilus [21]): 23.08 min; MIC (Pseudomonas aeruginosa [22]): 12.5 mg/L (≈ 22.1 µM); inhibition at 31.25 µg/mL [23]: 13.2%; inhibition at 250 µg/mL [24]: 7.14%; inhibition at 62.5 µg/mL [25]: 3.57%; TIME [26]: 0.226 h; inhibition zone (IZ) (Candida albicans [27]): 17 mm; Time (Pontoscolex corethrurus [28]): 17.47 min; inhibition at 62.5 µg/mL [29]: 10.5%; inhibition zone (IZ) (Escherichia coli [30]): 17 mm; inhibition zone (IZ) (Aspergillus niger): 17 mm; MIC (Staphylococcus aureus [31]): 12.5 mg/L (≈ 22.1 µM); MIC (Bacillus subtilis [32]): 6 mg/L (≈ 10.6 µM)
